In ChEMBL document CHEMBL4406880, “Design, synthesis, and bioactivity of dihydropyrimidine derivatives as kinesin spindle protein inhibitors” (Bioorg Med Chem, 2019):

How the values were obtained:
Type in all cases: functional
[1] = test system: RPMI-8226; assay: Growth inhibition of human RPMI8226 cells incubated for 48 hrs by sulforhodamine B assay; conditions: RPMI-8226, 48 h
Procedure, shortened: (§1)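 NCI-60 five-dose assay, SRB end-point, same culture conditions. Compound is tested at tenfold dilutions of 0.01, 0.1, 1, 10 and 100 µM for 48 h at 37 °C, with DMSO/PBS vehicle controls. Percentage growth at each concentration is taken against untreated cells and a time-zero plate. GI50 is 50% net growth decrease, TGI is total growth inhibition, and LC50 is 50% loss of initial cells.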

[2] = test system: NCI-H322M; assay: Growth inhibition of human NCI-H322M cells incubated for 48 hrs by sulforhodamine B assay; procedure, shortened: as §1
[3] = test system: SNB-75; assay: Growth inhibition of human SNB75 cells incubated for 48 hrs by sulforhodamine B assay; conditions: SNB-75, 48 h
Procedure, shortened: (§2)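 NCI-60 five-dose SRB assay. Cells were exposed for 48 h to tenfold dilutions of 0.01, 0.1, 1, 10 and 100 µM, in RPMI 1640 with 5% FBS. Plates fixed with TCA at the time of drug addition served as the time-zero reference. GI50 is the concentration giving a 50% reduction in net growth. TGI is total growth inhibition. LC50 is a net 50% loss of the initial cells.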

[4] = test system: LOX IMVI; assay: Growth inhibition of human LOXIMVI cells incubated for 48 hrs by sulforhodamine B assay
Procedure, shortened: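 NCI-60 five-dose SRB assay in RPMI 1640 with 5% FBS, 37 °C, 5% CO2. Compound given at five tenfold dilutions, 0.01–100 µM, for 48 h. Adherent cells fixed with TCA, suspension cells with 16% final TCA. Bound SRB read at 515 nm and growth calculated against time-zero and untreated controls. GI50 taken from dose–response curves as the concentration giving a 50% decrease in net cell growth.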

[5] = test system: SK-OV-3; assay: Growth inhibition of human SKOV3 cells incubated for 48 hrs by sulforhodamine B assay; conditions: SK-OV-3, 48 h; procedure, shortened: as §2
[6] = test system: ACHN; assay: Growth inhibition of human ACHN cells incubated for 48 hrs by sulforhodamine B assay
Procedure, shortened: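 NCI-60 five-dose mode: five tenfold dilutions (0.01, 0.1, 1, 10, 100 µM) are applied for 48 h to cells in RPMI 1640 with 5% FBS at 37 °C. Endpoint is TCA fixation with sulforhodamine B read at 515 nm. % growth comes from the 0 h and control absorbances. GI50 is the concentration giving a 50% reduction in net cell growth.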

[7] = test system: SF-295; assay: Growth inhibition of human SF295 cells assessed as cell viability at 100 uM incubated for 48 hrs by sulforhodamine B assay; conditions: SF-295, 48 h, read-out: Activity
[8] = test system: HT-29; assay: Growth inhibition of human HT-29 cells assessed as cell viability at 100 uM incubated for 48 hrs by sulforhodamine B assay; conditions: HT-29, 48 h, read-out: Activity
[9] = test system: SR; assay: Growth inhibition of human SR cells assessed as cell viability at 100 uM incubated for 48 hrs by sulforhodamine B assay; conditions: read-out: Activity
[10] = test system: UACC-62; assay: Growth inhibition of human UACC62 cells assessed as cell viability at 1 uM incubated for 48 hrs by sulforhodamine B assay; conditions: UACC-62, 48 h, read-out: Activity
[11] = test system: Malme-3M; assay: Growth inhibition of human MALME-3M cells assessed as cell viability at 1 uM incubated for 48 hrs by sulforhodamine B assay; conditions: read-out: Activity
[12] = test system: HCT-15; assay: Growth inhibition of human HCT15 cells assessed as cell viability at 1 uM incubated for 48 hrs by sulforhodamine B assay; conditions: HCT-15, 48 h, read-out: Activity
[13] = test system: NCI-H322M; assay: Growth inhibition of human NCI-H322M cells assessed as cell viability at 1 uM incubated for 48 hrs by sulforhodamine B assay; conditions: read-out: Activity
[14] = test system: DU-145; assay: Growth inhibition of human DU145 cells assessed as cell viability at 0.1 uM incubated for 48 hrs by sulforhodamine B assay; conditions: DU-145, 48 h, read-out: Activity
[15] = test system: SK-OV-3; assay: Growth inhibition of human SKOV3 cells assessed as cell viability at 0.1 uM incubated for 48 hrs by sulforhodamine B assay; conditions: SK-OV-3, 48 h, read-out: Activity
[16] = test system: Malme-3M; assay: Growth inhibition of human MALME-3M cells assessed as cell viability at 0.1 uM incubated for 48 hrs by sulforhodamine B assay; conditions: read-out: Activity
[17] = test system: NCI-H322M; assay: Growth inhibition of human NCI-H322M cells assessed as cell viability at 0.1 uM incubated for 48 hrs by sulforhodamine B assay; conditions: read-out: Activity
[18] = test system: MOLT-4; assay: Growth inhibition of human MOLT4 cells assessed as cell viability at 0.1 uM incubated for 48 hrs by sulforhodamine B assay; conditions: MOLT-4, 48 h, read-out: Activity
[19] = test system: SN12C; assay: Growth inhibition of human SN12C cells assessed as cell viability at 0.001 uM incubated for 48 hrs by sulforhodamine B assay relative to control; conditions: read-out: Activity
[20] = test system: 786-0; assay: Growth inhibition of human 786-0 cells assessed as cell viability at 0.001 uM incubated for 48 hrs by sulforhodamine B assay relative to control; conditions: 786-0, 48 h, read-out: Activity
[21] = test system: SK-MEL-28; assay: Growth inhibition of human SK-MEL-28 cells assessed as cell viability at 0.001 uM incubated for 48 hrs by sulforhodamine B assay relative to control; conditions: SK-MEL-28, 48 h, read-out: Activity
[22] = test system: HT-29; assay: Growth inhibition of human HT-29 cells assessed as cell viability at 0.001 uM incubated for 48 hrs by sulforhodamine B assay relative to control; conditions: HT-29, 48 h, read-out: Activity
[23] = test system: SR; assay: Growth inhibition of human SR cells assessed as cell viability at 0.001 uM incubated for 48 hrs by sulforhodamine B assay relative to control; conditions: read-out: Activity
[24] = test system: NCI/ADR-RES; assay: Growth inhibition of human NCI/ADR-RES cells assessed as cell viability at 100 uM incubated for 48 hrs by sulforhodamine B assay; conditions: read-out: Activity
[25] = read-out: LC50 (the source's name)
[26] = read-out: pLC50 (the source's name) (converted)

CC1=C(C(=O)OCc2ccccc2)C(c2ccc3c(c2)OCO3)n2c(nc3ccccc32)N1 (racemic)
CC50 [1, 25]: > 100 µM
TGI ([1]; read-out: TGI): > 100 µM
CC50 [1, 26]: > 100 µM
TGI ([1]; read-out: pTGI): > 100 µM
LC50 (concentration killing 50% of initial cells) ([2]; read-out: LC50): > 100 µM
TGI ([2]; read-out: TGI): > 100 µM
LC50 (concentration killing 50% of initial cells) ([2]; read-out: pLC50 (converted)): > 100 µM
TGI ([2]; read-out: pTGI): > 100 µM
GI50 ([3]; read-out: GI50): 0.22 µM
LC50 (concentration giving 50% net loss of initial cells) ([3]; read-out: LC50): > 100 µM
TGI ([3]; read-out: TGI): 0.8 µM
GI50 ([3]; read-out: pGI50 (converted)): 0.214 µM
LC50 (concentration giving 50% net loss of initial cells) ([3]; read-out: pLC50 (converted)): > 100 µM
TGI ([3]; read-out: pTGI (converted)): 0.794 µM
GI50 ([4]; read-out: GI50): 0.55 µM
LC50 ([4]; read-out: LC50): > 100 µM
TGI ([4]; read-out: TGI): > 100 µM
GI50 ([4]; read-out: pGI50 (converted)): 0.55 µM
LC50 ([4]; read-out: pLC50 (converted)): > 100 µM
TGI ([4]; read-out: pTGI): > 100 µM
GI50 ([5]; read-out: GI50): 0.47 µM
CC50 [5, 25]: > 100 µM
TGI ([5]; read-out: TGI): > 100 µM
GI50 ([5]; read-out: pGI50 (converted)): 0.468 µM
CC50 [5, 26]: > 100 µM
TGI ([5]; read-out: pTGI): > 100 µM
GI50 ([6]; read-out: GI50): 0.69 µM
CC50 [6, 25]: > 100 µM
TGI ([6]; read-out: TGI): > 100 µM
GI50 ([6]; read-out: pGI50 (converted)): 0.692 µM
CC50 [6, 26]: > 100 µM
TGI ([6]; read-out: pTGI): > 100 µM
viability at 100 µM [7]: 8%
viability at 100 µM [8]: 5%
viability at 100 µM [9]: 38%
viability at 1 µM [10]: 29%
viability at 1 µM [11]: 30%
viability at 1 µM [12]: 25%
viability at 1 µM [13]: 48%
viability at 0.1 µM [14]: 109%
viability at 0.1 µM [15]: 97%
viability at 0.1 µM [16]: 87%
viability at 0.1 µM [17]: 99%
viability at 0.1 µM [18]: 99%
viability at 0.001 µM [19]: 89%
viability at 0.001 µM [20]: 94%
viability at 0.001 µM [21]: 98%
viability at 0.001 µM [22]: 98%
viability at 0.001 µM [23]: 84%
viability at 100 µM [24]: 14%
